Our source for the inhibition in vivo, Activity and IC50 values is ChEMBL document CHEMBL4364303 (Eur J Med Chem, 2019).

Data set [1] concerns Mus musculus. Nature of the data set: Antiinflammatory activity in DNFB-induced ICR mouse model of auricle edema assessed as inhibition of ear swelling at 5 mg/kg, ig administered once daily for 6 days followed by 1% DNFB solution applied on right ear measured after 24 hrs relative to untreated control. The settings on record: po. It is filed as functional. An outline of the steps: (§1)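 Male ICR mice, 18-22 g, randomized by weight, 6 per group. Dosed by intragastric route once daily for 6 days; saline given to normal and model groups. Right ear coated with 10 uL 1% DNFB (DNFB in acetone/olive oil); left ear received acetone/olive oil only. Mice killed 24 h later and both ears weighed. Swelling = right minus left ear weight; inhibition calculated versus model control.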

In another data set the test system is RAW264.7. In words: Cytotoxicity against mouse RAW264.7 cells assessed as cell viability up to 50 uM after 24 hrs by MTT assay. It is filed as cell-based. The settings on record: raw264.7, 24 h. An outline of the steps:
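RAW264.7 cells (ATCC), about 1.0×10^5 cells/ml, were held 2 h in serum-free medium at 37°C, 5% CO2. The supernatant was replaced with RPMI 1640 containing compound at 0, 5, 10, 20, 30, 40 or 50 μM for 24 h. MTT (5 mg/mL stock) was added for the final 4 h. Formazan was dissolved in DMSO and OD570 read. Survival was compared with blank.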

Data set [2] can be described thus: Inhibition of soyabean 15-LOX preincubated for 5 mins followed by susbtrate addition measured after 10 mins by colorimetric method. Further details: species or system Glycine max. An outline of the steps: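 Soybean lipoxygenase assessed with a commercial lipoxygenase assay kit, following the kit instructions. IC50 values determined.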
Data set [3] concerns the target T1, Prostaglandin G/H synthase 1 (Ovis aries, UniProt P05979).
T1 sequence (P05979 whole entry): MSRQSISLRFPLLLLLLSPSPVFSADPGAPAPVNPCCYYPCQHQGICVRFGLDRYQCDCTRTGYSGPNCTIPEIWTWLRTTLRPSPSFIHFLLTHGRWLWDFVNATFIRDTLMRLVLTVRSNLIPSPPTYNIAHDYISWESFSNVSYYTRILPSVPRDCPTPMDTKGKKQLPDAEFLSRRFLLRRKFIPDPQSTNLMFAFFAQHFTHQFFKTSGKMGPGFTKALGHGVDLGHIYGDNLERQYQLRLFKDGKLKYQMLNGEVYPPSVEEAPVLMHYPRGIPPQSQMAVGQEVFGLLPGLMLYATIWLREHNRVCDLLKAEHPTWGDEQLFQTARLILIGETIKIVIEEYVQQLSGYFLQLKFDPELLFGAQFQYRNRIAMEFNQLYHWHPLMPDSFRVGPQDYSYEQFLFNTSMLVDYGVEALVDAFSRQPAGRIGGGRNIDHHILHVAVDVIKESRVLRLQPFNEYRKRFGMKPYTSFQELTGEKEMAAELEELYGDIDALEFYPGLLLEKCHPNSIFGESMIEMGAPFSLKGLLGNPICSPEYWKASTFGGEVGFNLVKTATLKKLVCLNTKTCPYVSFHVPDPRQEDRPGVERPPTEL
In words: Inhibition of ovine COX-1 using arachidonic acid as substrate incubated for 5 mins by fluorescence-based assay. An outline of the steps:
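COX-1 fluorometric inhibitor-screening kit. Assay buffer, COX-1 cofactor and arachidonic acid were combined with test compound and incubated 5 min at 37 °C. Inhibition derived from RFU relative to 100%-activity and blank controls. Run in triplicate; IC50 taken from concentration curves.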

Data set [4] deals with Mus musculus. In words: Antiinflammatory activity in DNFB-induced ICR mouse model of auricle edema assessed as inhibition of ear swelling at 0.5 mg/kg, ig administered once daily for 6 days followed by 1% DNFB solution applied on right ear measured after 24 hrs relative to untreated control. The settings on record: po. In kind it is functional. An outline of the steps:
as §1

Consider `O=C(c1cc2cc(Cl)ccc2n1Cc1ccc(F)cc1)N1CCN(Cc2ccccc2)CC1`, for which the inhibition in vivo at 5 mg/kg with Mus musculus [1] is 24%.

On to `COc1ccc(CN2CCN(C(=O)c3cc4cc(Cl)ccc4n3Cc3ccc(F)cc3)CC2)cc1`, for which, in the data set with RAW264.7, the Activity entry is recorded as “Non-Toxic”. Besides, the results for the half-maximal inhibitory concentration (IC50) in data set [2] and in data set [3] were 83.5 nM and 195 nM, respectively. Moreover, the inhibition in vivo at 5 mg/kg in the data set on Mus musculus [1] came to 43.1%. `Cc1nc(C)c(CN2CCN(C(=O)c3cc4cc(Cl)ccc4n3Cc3ccc(Cl)cc3)CC2)nc1C`: the figures for the IC50 in data set [2] and in data set [3] were 339 nM and 312 nM, respectively. The inhibition in vivo at 5 mg/kg in the data set with Mus musculus [1] came to 64.9%.

`Cc1cncc(CN2CCN(C(=O)c3cc4cc(Cl)ccc4n3Cc3ccc(F)cc3)CC2)c1`: the inhibition in vivo at 5 mg/kg in the data set with Mus musculus [1] amounted to 25.4%. Consider `N#Cc1ccc(CN2CCN(C(=O)c3cc4cc(Cl)ccc4n3Cc3ccc(F)cc3)CC2)cc1`, for which the inhibition in vivo at 5 mg/kg with Mus musculus [1] came out at 35.4%. For the molecule `Cc1nc(C)c(CN2CCN(C(=O)c3cc4cc(Cl)ccc4n3Cc3ccc(F)cc3)CC2)nc1C`, the inhibition in vivo at 5 mg/kg in the data set on Mus musculus [1] was 48.3%. As to `CN1CCN(C(=O)c2cc3cc(Cl)ccc3n2Cc2ccc(F)cc2)CC1`, the inhibition in vivo at 5 mg/kg in the data set on Mus musculus [1] is 36.7%. In the case of `COc1ccc2[nH]cc(CCNC(=O)c3cc4cc(Cl)ccc4n3Cc3ccc(F)cc3)c2c1`, the Activity entry in the data set with RAW264.7 was “Non-Toxic”. Besides, the figures for the IC50 in data set [2] and in data set [3] were 66.1 nM and 407 nM, respectively. In addition, the inhibition in vivo at 5 mg/kg in the data set on Mus musculus [1] came to 50%. In the case of `O=C(c1cc2cc(Cl)ccc2n1Cc1ccc(Cl)cc1)N1CCN(Cc2ccc(F)cc2)CC1`, the inhibition in vivo at 5 mg/kg in the data set with Mus musculus [1] was determined as 29.1%. For the molecule `Cc1cncc(CN2CCN(C(=O)c3cc4cc(Cl)ccc4n3Cc3ccc(Cl)cc3)CC2)c1`, the inhibition in vivo at 5 mg/kg with Mus musculus [1] came out at 29.8%.

Consider `O=C(c1cc2cc(Cl)ccc2n1Cc1ccc(F)cc1)N1CCN(Cc2ccc3c(c2)OCO3)CC1`, for which, in the data set on Mus musculus [1], the inhibition in vivo at 5 mg/kg turned out to be 34.2%. Turning to `O=C(c1cc2cc(Cl)ccc2n1Cc1ccc(Cl)cc1)N1CCN(Cc2ccc3c(c2)OCO3)CC1`, the inhibition in vivo at 5 mg/kg in the data set with Mus musculus [1] came out at 32.9%. In the case of `Cc1nc(C)c(CNC2CCN(C(=O)c3cc4cc(Cl)ccc4n3Cc3ccc(F)cc3)C2)nc1C` (configuration not stated), in the data set on Mus musculus [1], the inhibition in vivo at 5 mg/kg came out at 49.4%. As for `O=C(c1cc2cc(Cl)ccc2n1Cc1ccc(Cl)cc1)N1CCN(Cc2ccc(C(F)(F)F)cc2)CC1`, in the data set on Mus musculus [1], the inhibition in vivo at 5 mg/kg worked out at 30.4%. On the same count and under the same terms, to `Cc1ccc(CN2CCN(C(=O)c3cc4cc(Cl)ccc4n3Cc3ccc(Cl)cc3)CC2)cc1` belongs 39.2%; to `COc1ccc2[nH]cc(CCNC(=O)c3cc4cc(Cl)ccc4n3Cc3ccc(Cl)cc3)c2c1`, 44.3%. On the same count and under the same terms, to `O=C(c1cc2cc(Cl)ccc2n1Cc1ccc(F)cc1)N1CCN(Cc2ccc(C(F)(F)F)cc2)CC1` belongs 27.8%; to `Cc1nc(C)c(CNC2CCN(C(=O)c3cc4cc(Cl)ccc4n3Cc3ccc(Cl)cc3)C2)nc1C` (configuration not stated), 42.5%. In the case of `O=C(c1cc2cc(Cl)ccc2n1Cc1ccc(Cl)cc1)N1CCN(Cc2ccc(Cl)cc2)CC1`, the IC50 in data set [2] worked out at 210 nM; in data set [3] it was 361 nM. Further, the inhibition in vivo at 5 mg/kg in the data set with Mus musculus [1] amounted to 40.5%. Consider `Cc1ccc(CN2CCN(C(=O)c3cc4cc(Cl)ccc4n3Cc3ccc(F)cc3)CC2)cc1`, for which, in the data set on Mus musculus [1], the inhibition in vivo at 5 mg/kg is 32.9%.

Take `C[C@@H]1C[C@H]2[C@@H]3CCC4=CC(=O)C=C[C@]4(C)[C@@]3(F)[C@@H](O)C[C@]2(C)[C@@]1(O)C(=O)CO` [DEXAMETHASONE]: the inhibition in vivo at 0.5 mg/kg in the data set with Mus musculus [4] fell in the range of 46.8 to 63.8%. As to `CC(c1cc2ccccc2s1)N(O)C(N)=O` (configuration not stated) [ZILEUTON], it took 38.9 nM to reach half-maximal inhibition in data set [2] (IC50).
